Assay [1] addresses T1, Estrogen receptor (Bos taurus) (UniProt Q9XSB5+P49884). The assay is described as follows: Ratio of displacement of 17-beta-[3H]-estradiol from calf uterine estrogen receptor compared to 17-beta-estradiol after 12 hr incubation. The class given is protein assay. The gist of the method: (§1)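 Calf uterine cytosol (105000g, 60 min, 4 °C spin of homogenate in 5 mM sodium phosphate pH 7.5, 10 mM monothioglycerol, 10% glycerol; 0.68 mg protein in final mix) incubated at 4 °C without DMF with 10⁻⁹ M 17β-[³H]estradiol and nine competitor concentrations (3 × 10⁻¹²–10⁻⁶ M), triplicates. Dextran-coated charcoal separation, supernatant counted. RBA = IC50 ratio of estradiol to competitor ×100, mean of ≥3 experiments.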

Assay [2] concerns the target T1, Estrogen receptor (Bos taurus). The assay is described as follows: Ratio of displacement of 17-beta-[3H]-estradiol from calf uterine estrogen receptor compared to 17-beta-estradiol after 20 hr incubation. The class given is protein assay. The gist of the method: as §1

Turning to `C[C@]12CC[C@@H]3c4ccc(O)cc4C[C@@H](CCCCCCCCCCCOc4ccccc4)[C@H]3[C@@H]1CC[C@@H]2O`, the relative binding affinity (RBA) in assay [1] and in assay [2] was 0.1 in each case.

`C[C@]12CC[C@@H]3c4ccc(O)cc4C[C@@H](CCCCCCCCCCCBr)[C@H]3[C@@H]1CC[C@@H]2O`: the relative binding affinity (RBA) stood at 0.05 in assay [1] and 0.2 in assay [2].

Consider `C[C@]12CC[C@@H]3c4ccc(O)cc4C[C@@H](CCCCCCCCCCCF)[C@H]3[C@@H]1CC[C@@H]2O`, for which the relative binding affinity (RBA) in assay [1] was 1.3; in assay [2] it was 1.5.

For the molecule `C=CCCCCCCCCC[C@@H]1Cc2cc(O)ccc2[C@H]2CC[C@]3(C)[C@@H](O)CC[C@H]3[C@H]12`, the relative binding affinity (RBA) in assay [1] and in assay [2] was 0.09 each time.

Take `C[C@]12CC[C@@H]3c4ccc(O)cc4C[C@@H](CCCCCCCCCCCCl)[C@H]3[C@@H]1CC[C@@H]2O`: the relative binding affinity (RBA) in assay [1] and in assay [2] was 0.7 in each case.

As to `C[C@]12CC[C@@H]3c4ccc(O)cc4C[C@@H](CCCCCCCCCCCO)[C@H]3[C@@H]1CC[C@@H]2O`, the relative binding affinity (RBA) in assay [1] amounted to 2.9; in assay [2], 2.

`C[C@]12CC[C@@H]3c4ccc(O)cc4C[C@@H](CCCCCCCCCCCOc4ccc(I)cc4)[C@H]3[C@@H]1CC[C@@H]2O`: the relative binding affinity (RBA) is 0.1 in assay [1] and 0.09 in assay [2].

Take `C[C@]12CC[C@@H]3c4ccc(O)cc4CC[C@H]3[C@@H]1C[C@@H](I)[C@@H]2O`: the relative binding affinity (RBA) in assay [1] turned out to be 22.1; in assay [2], 27.1.

In the case of `C[C@]12CC[C@@H]3c4ccc(O)cc4C[C@@H](CCCCCCCCCCCI)[C@H]3[C@@H]1CC[C@@H]2O`, the relative binding affinity (RBA) came to 0.04 in assay [1] and 0.1 in assay [2].

The values are drawn from ChEMBL document CHEMBL1124962, “Synthesis and structure-affinity of a series of 7 alpha-undecylestradiol derivatives: a potential vector for therapy and imaging of estrogen-receptor-positive cancers” (J Med Chem, 1990).
